Results taken from ChEMBL document CHEMBL1926618, “Homosecoiridoids from the flower buds of Lonicera japonica” (2011).
Activity calls are given as the source filed them. The calls are words filed in the database; no cut-off is given here.

Legend:
BGC-823 = assay: Cytotoxicity against human BGC823 cells at 10 uM after 96 hrs by MTT assay; assay type: functional, cell-based
[1] = molecular target: T1, Tyrosine-protein phosphatase non-receptor type 1 (Homo sapiens) (UniProt P18031); assay: Inhibition of GST-tagged human PTP1B PTPase activity using p-NPP as substrate at 10 uM after 10 mins by spectrophotometry
T1 sequence (whole entry): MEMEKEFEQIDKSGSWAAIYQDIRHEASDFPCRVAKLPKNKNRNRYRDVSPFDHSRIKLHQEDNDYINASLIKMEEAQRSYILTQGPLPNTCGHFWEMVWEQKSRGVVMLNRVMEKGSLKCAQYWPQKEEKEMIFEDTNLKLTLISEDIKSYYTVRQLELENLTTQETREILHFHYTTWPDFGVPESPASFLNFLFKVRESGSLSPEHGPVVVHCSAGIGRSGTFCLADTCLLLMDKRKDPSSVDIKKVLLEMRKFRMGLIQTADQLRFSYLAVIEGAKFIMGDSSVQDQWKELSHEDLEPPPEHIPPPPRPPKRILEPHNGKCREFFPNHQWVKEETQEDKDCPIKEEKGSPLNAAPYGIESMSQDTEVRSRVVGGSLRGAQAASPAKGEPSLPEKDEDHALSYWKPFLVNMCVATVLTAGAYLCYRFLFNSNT

MCF7 = assay: Cytotoxicity against human MCF7 cells at 10 uM after 96 hrs by MTT assay; assay type: functional, cell-based
KETR3 = assay: Cytotoxicity against human Ketr3 cells at 10 uM after 96 hrs by MTT assay; assay type: functional, cell-based
PC-12 = assay: Neuroprotective activity against glutamate-induced neurotoxicity in rat PC12 cells at 10 uM preincubated for 24 hrs prior challenge measured after 24 hrs by MTT assay; assay type: functional, cell-based
A549 = assay: Cytotoxicity against human A549 cells at 10 uM after 96 hrs by MTT assay; assay type: functional, cell-based
[2] = Antiinflammatory activity in rat polymorphonuclear leukocytes assessed as inhibition of platelet-activating factor-induced glucuronidase release at 10 uM preincubated for 15 mins before challenge by spectrophotometry; assay type: functional
Bel-7402 = assay: Cytotoxicity against human Bel7402 cells at 10 uM after 96 hrs by MTT assay; assay type: functional, cell-based
[3] = tested on: Human immunodeficiency virus 1; assay: Antiviral activity against HIV1 infected in 293T cells at 10 uM pretreated for 15 mins prior infection measured after 48 hrs by luciferase reporter gene assay; assay type: functional, organism-based
Liver microsomes = assay: Antioxidant activity against Fe2+-cystine induced lipid peroxidation in rat liver microsomes at 10 uM; assay type: functional; details: Microsome
HCT-8 = assay: Cytotoxicity against human HCT8 cells at 10 uM after 96 hrs by MTT assay; assay type: functional, cell-based
[4] = molecular target: Signal transducer and activator of transcription 3 (Homo sapiens) (UniProt P40763); assay: Inhibition of STAT-3 activity in HELF cells at 10 uM; assay type: cell-based
Chain of Signal transducer and activator of transcription 3 (Homo sapiens) (P40763 whole entry): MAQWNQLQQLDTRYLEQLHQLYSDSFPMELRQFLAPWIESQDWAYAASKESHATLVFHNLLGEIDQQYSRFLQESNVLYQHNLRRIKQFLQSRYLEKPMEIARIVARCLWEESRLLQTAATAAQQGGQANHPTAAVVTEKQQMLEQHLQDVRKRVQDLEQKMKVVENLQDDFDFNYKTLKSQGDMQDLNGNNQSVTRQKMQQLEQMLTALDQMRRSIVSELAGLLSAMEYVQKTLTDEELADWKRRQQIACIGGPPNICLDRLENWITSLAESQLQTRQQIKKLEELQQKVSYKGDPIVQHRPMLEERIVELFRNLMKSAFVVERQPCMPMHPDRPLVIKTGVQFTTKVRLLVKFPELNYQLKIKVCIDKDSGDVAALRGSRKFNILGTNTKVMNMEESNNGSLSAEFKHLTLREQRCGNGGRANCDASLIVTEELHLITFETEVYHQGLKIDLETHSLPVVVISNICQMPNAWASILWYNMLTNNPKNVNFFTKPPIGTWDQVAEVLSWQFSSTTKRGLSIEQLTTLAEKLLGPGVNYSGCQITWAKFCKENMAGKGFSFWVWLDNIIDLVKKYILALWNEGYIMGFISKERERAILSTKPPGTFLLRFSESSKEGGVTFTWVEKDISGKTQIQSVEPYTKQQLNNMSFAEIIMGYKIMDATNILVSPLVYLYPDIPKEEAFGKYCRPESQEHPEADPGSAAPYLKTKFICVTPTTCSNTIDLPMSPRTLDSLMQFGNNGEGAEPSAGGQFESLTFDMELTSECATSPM
Method in brief: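 HELF cells grown in DMEM with 10% FCS under humidified 5% CO2, transfected with pSTAT-3-TA-luc firefly luciferase reporter plasmid by lipofectamine 2000. After 24 h, treated in 5% FBS with compound or DMSO for 24 h. Luciferase activity read in cell lysates by luminometer; activity expressed relative to DMSO-treated transfected cells set at 100%.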

C=C[C@H]1[C@H](O[C@@H]2O[C@H](CO)[C@@H](O)[C@H](O)[C@H]2O)OC=C(C(=O)O)[C@H]1/C=C/c1cc(C(=O)[O-])c[n+](CCCC(=O)O)c1 [DEMETHYL LONIJAPOSIDE A]
Activity (BGC-823): inactive | inhibition [1]: inactive | Activity (MCF7): inactive | Activity (KETR3): inactive | Activity (PC-12): inactive | Activity (A549): inactive | inhibition at 10 µM [2]: < 30% | Activity (Bel-7402): inactive | Activity [3]: inactive | Activity (Liver microsomes): inactive | Activity (HCT-8): inactive

C[C@@H]1C(=O)O[C@H]2[C@H](O)[C@@]34[C@H]5C[C@@H](C(C)(C)C)[C@]36[C@@H](OC(=O)[C@@H]6O)O[C@@]4(C(=O)O5)[C@@]12O [GINKOLIDE B]
inhibition at 10 µM [2]: 84.3%

C=C[C@H]1[C@H](O[C@@H]2O[C@H](CO)[C@@H](O)[C@H](O)[C@H]2O)OC=C(C(=O)OC)[C@H]1/C=C/c1cc(C(=O)[O-])c[n+](CC)c1 [LONIJAPOSIDE E]
Activity (BGC-823): inactive | inhibition [1]: inactive | Activity (MCF7): inactive | Activity (KETR3): inactive | Activity (PC-12): inactive | Activity (A549): inactive | inhibition at 10 µM [2]: < 30% | Activity (Bel-7402): inactive | Activity [3]: inactive | Activity (Liver microsomes): inactive | Activity (HCT-8): inactive

C=C[C@H]1[C@H](O[C@@H]2O[C@H](CO)[C@@H](O)[C@H](O)[C@H]2O)OC=C(C(=O)O)[C@H]1/C=C/c1cc(C(=O)[O-])c[n+](CC)c1 [LONIJAPOSIDE F]
Activity (BGC-823): inactive | inhibition [1]: inactive | Activity (MCF7): inactive | Activity (KETR3): inactive | Activity (PC-12): inactive | Activity (A549): inactive | inhibition at 10 µM [2]: 87.6% | Activity (Bel-7402): inactive | Activity [3]: inactive | Activity (Liver microsomes): inactive | Activity (HCT-8): inactive

C=C[C@H]1[C@H](O[C@@H]2O[C@H](CO)[C@@H](O)[C@H](O)[C@H]2O)OC=C(C(=O)OC)[C@H]1/C=C/c1cc(C(=O)[O-])c[n+](C)c1 [LONIJAPOSIDE G]
Activity (BGC-823): inactive | inhibition [1]: inactive | Activity (MCF7): inactive | Activity (KETR3): inactive | Activity (PC-12): inactive | Activity (A549): inactive | inhibition at 10 µM [2]: < 30% | Activity (Bel-7402): inactive | Activity [3]: inactive | Activity (Liver microsomes): inactive | Activity (HCT-8): inactive

C=C[C@@H]1/C(=C\Cc2cc(C(=O)[O-])c[n+](CCCC(=O)O)c2)C(C(=O)OC)=CO[C@H]1O[C@@H]1O[C@H](CO)[C@@H](O)[C@H](O)[C@H]1O [LONIJAPOSIDE H]
Activity (BGC-823): inactive | inhibition [1]: inactive | Activity (MCF7): inactive | Activity (KETR3): inactive | Activity (PC-12): inactive | Activity (A549): inactive | inhibition at 10 µM [2]: 68.6% | Activity (Bel-7402): inactive | Activity [3]: inactive | Activity (Liver microsomes): inactive | Activity (HCT-8): inactive

C=C[C@H]1[C@H](O[C@@H]2O[C@H](CO)[C@@H](O)[C@H](O)[C@H]2O)OC=C(C(=O)[O-])[C@H]1/C=C/c1ccc[n+](CCO)c1 [LONIJAPOSIDE I]
Activity (BGC-823): inactive | inhibition [1]: inactive | Activity (MCF7): inactive | Activity (KETR3): inactive | Activity (PC-12): inactive | Activity (A549): inactive | inhibition at 10 µM [2]: 72.1% | Activity (Bel-7402): inactive | Activity [3]: inactive | Activity (Liver microsomes): inactive | Activity (HCT-8): inactive

C=C[C@H]1[C@H](O[C@@H]2O[C@H](CO)[C@@H](O)[C@H](O)[C@H]2O)OC=C(C(=O)OC)[C@H]1/C=C/c1ccc[n+](CCO)c1 [LONIJAPOSIDE J]
Activity (BGC-823): inactive | inhibition [1]: inactive | Activity (MCF7): inactive | Activity (KETR3): inactive | Activity (PC-12): inactive | Activity (A549): inactive | inhibition at 10 µM [2]: < 30% | Activity (Bel-7402): inactive | Activity [3]: inactive | Activity (Liver microsomes): inactive | Activity (HCT-8): inactive

C=C[C@H]1[C@H](O[C@@H]2O[C@H](CO)[C@@H](O)[C@H](O)[C@H]2O)OC=C(C(=O)[O-])[C@H]1/C=C/c1ccc[n+](CC(=O)O)c1 [LONIJAPOSIDE K]
Activity (BGC-823): inactive | inhibition [1]: inactive | Activity (MCF7): inactive | Activity (KETR3): inactive | Activity (PC-12): inactive | Activity (A549): inactive | inhibition at 10 µM [2]: 54.6% | Activity (Bel-7402): inactive | Activity [3]: inactive | Activity (Liver microsomes): inactive | Activity (HCT-8): inactive

C=C[C@H]1[C@H](O[C@@H]2O[C@H](CO)[C@@H](O)[C@H](O)[C@H]2O)OC=C(C(=O)[O-])[C@H]1/C=C/c1ccc[n+](CCC(=O)O)c1 [LONIJAPOSIDE L]
Activity (BGC-823): inactive | inhibition [1]: inactive | Activity (MCF7): inactive | Activity (KETR3): inactive | Activity (PC-12): inactive | Activity (A549): inactive | inhibition at 10 µM [2]: < 30% | Activity (Bel-7402): inactive | Activity [3]: inactive | Activity (Liver microsomes): inactive | Activity (HCT-8): inactive

C=C[C@H]1[C@H](O[C@@H]2O[C@H](CO)[C@@H](O)[C@H](O)[C@H]2O)OC=C(C(=O)[O-])[C@H]1/C=C/c1ccc[n+](CCCC(=O)O)c1 [LONIJAPOSIDE M]
Activity (BGC-823): inactive | inhibition [1]: inactive | Activity (MCF7): inactive | Activity (KETR3): inactive | Activity (PC-12): inactive | Activity (A549): inactive | inhibition at 10 µM [2]: < 30% | Activity (Bel-7402): inactive | Activity [3]: inactive | Activity (Liver microsomes): inactive | Activity (HCT-8): inactive

C=C[C@H]1[C@H](O[C@@H]2O[C@H](CO)[C@@H](O)[C@H](O)[C@H]2O)OC=C(C(=O)OC)[C@H]1/C=C/c1ccc[n+](CCCC(=O)[O-])c1 [LONIJAPOSIDE N]
Activity (BGC-823): inactive | inhibition [1]: inactive | Activity (MCF7): inactive | Activity (KETR3): inactive | Activity (PC-12): inactive | Activity (A549): inactive | inhibition at 10 µM [2]: < 30% | Activity (Bel-7402): inactive | Activity [3]: inactive | Activity (Liver microsomes): inactive | Activity (HCT-8): inactive

O=C(O)C1=CO[C@@H](O[C@@H]2O[C@H](CO)[C@@H](O)[C@H](O)[C@H]2O)[C@H]2[C@@H]1C[C@@H]1C[C@H]2OC=C1c1ccccc1 [LONIPHENYRUVIRIDOSIDE A]
Activity (BGC-823): inactive | inhibition [4]: 45.7% | inhibition [1]: inactive | Activity (MCF7): inactive | Activity (KETR3): inactive | Activity (PC-12): inactive | Activity (A549): inactive | inhibition at 10 µM [2]: < 30% | Activity (Bel-7402): inactive | Activity [3]: inactive | Activity (Liver microsomes): inactive | Activity (HCT-8): inactive

C=C[C@H]1[C@H](O[C@@H]2O[C@H](CO)[C@@H](O)[C@H](O)[C@H]2O)OC=C2C(=O)O[C@@H](/C(=C(/O)C(=O)O)c3ccccc3)C[C@H]21 [LONIPHENYRUVIRIDOSIDE B]
Activity (BGC-823): inactive | inhibition [4]: 25.8% | inhibition [1]: inactive | Activity (MCF7): inactive | Activity (KETR3): inactive | Activity (PC-12): inactive | Activity (A549): inactive | inhibition at 10 µM [2]: < 30% | Activity (Bel-7402): inactive | Activity [3]: inactive | Activity (Liver microsomes): inactive | Activity (HCT-8): inactive

C=C[C@H]1[C@H](O[C@@H]2O[C@H](CO)[C@@H](O)[C@H](O)[C@H]2O)OC=C2C(=O)O[C@H](/C(=C(/O)C(=O)O)c3ccccc3)C[C@@H]21 [LONIPHENYRUVIRIDOSIDE C]
Activity (BGC-823): inactive | inhibition [4]: 30.9% | inhibition [1]: inactive | Activity (MCF7): inactive | Activity (KETR3): inactive | Activity (PC-12): inactive | Activity (A549): inactive | inhibition at 10 µM [2]: < 30% | Activity (Bel-7402): inactive | Activity [3]: inactive | Activity (Liver microsomes): inactive | Activity (HCT-8): inactive
